ChEMBL document CHEMBL1144013, “Indol-3-yl-tetramethylcyclopropyl ketones: effects of indole ring substitution on CB2 cannabinoid receptor activity” (J Med Chem, 2008)

What was measured:
Homo sapiens = species on record: Homo sapiens; experiment: Selectivity for human recombinant CB2 receptor over human recombinant CB1 receptor
Summary of the method: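 Ki ratio from [3H]CP-55940 (0.5 nM) competition binding: human CB1 membranes from stably expressing […] cells versus human CB2 membranes from stably expressing HEK cells. Tris-HCl pH 7.4 buffer with EDTA, MgCl2, BSA; 90 min at 30 °C; filtration counting; nonspecific with 10 µM unlabeled ligand; ≥3 experiments in duplicate.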

Cannabinoid receptor 2 [1] = molecular target: T1, Cannabinoid receptor 2 (Homo sapiens, UniProt P34972); experiment: Agonist activity at human recombinant CB2 receptor expressed in HEK cells assessed as calcium mobilization by FLIPR; format: functional, cell-based, HEK293
Summary of the method: (§1)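 HEK cells stably coexpressing human CB2 and chimeric Gαq/o5 protein, seeded 75,000/well one day before; no-wash calcium dye.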

Cannabinoid receptor 1 = Cannabinoid receptor 1 (Homo sapiens, UniProt P21554); experiment: Displacement of [3H]CP-55940 from human recombinant CB1 receptor expressed in HEK cells; format: cell-based, HEK293
Cannabinoid receptor 2 [2] = molecular target: T1, Cannabinoid receptor 2; experiment: Displacement of [3H]CP-55940 from human recombinant CB2 receptor expressed in HEK cells; format: cell-based, HEK293
Cannabinoid receptor 2 [3] = molecular target: T1, Cannabinoid receptor 2; experiment: Agonist activity at human recombinant CB2 receptor expressed in HEK cells assessed as calcium mobilization by FLIPR relative to CP-55940; format: functional, cell-based; conditions: HEK293; summary of the method: as §1

T1 sequence (P34972 whole entry): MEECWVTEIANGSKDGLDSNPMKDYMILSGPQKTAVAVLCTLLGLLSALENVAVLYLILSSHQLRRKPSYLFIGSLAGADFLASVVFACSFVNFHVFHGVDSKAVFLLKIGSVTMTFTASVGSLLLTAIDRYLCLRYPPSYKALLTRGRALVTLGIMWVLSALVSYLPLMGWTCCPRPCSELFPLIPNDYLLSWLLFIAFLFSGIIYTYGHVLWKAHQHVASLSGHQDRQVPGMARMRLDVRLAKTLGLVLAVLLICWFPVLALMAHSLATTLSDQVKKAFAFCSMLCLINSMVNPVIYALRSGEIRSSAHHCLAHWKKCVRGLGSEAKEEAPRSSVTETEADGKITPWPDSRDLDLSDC
Sequence of Cannabinoid receptor 1 (P21554 whole entry): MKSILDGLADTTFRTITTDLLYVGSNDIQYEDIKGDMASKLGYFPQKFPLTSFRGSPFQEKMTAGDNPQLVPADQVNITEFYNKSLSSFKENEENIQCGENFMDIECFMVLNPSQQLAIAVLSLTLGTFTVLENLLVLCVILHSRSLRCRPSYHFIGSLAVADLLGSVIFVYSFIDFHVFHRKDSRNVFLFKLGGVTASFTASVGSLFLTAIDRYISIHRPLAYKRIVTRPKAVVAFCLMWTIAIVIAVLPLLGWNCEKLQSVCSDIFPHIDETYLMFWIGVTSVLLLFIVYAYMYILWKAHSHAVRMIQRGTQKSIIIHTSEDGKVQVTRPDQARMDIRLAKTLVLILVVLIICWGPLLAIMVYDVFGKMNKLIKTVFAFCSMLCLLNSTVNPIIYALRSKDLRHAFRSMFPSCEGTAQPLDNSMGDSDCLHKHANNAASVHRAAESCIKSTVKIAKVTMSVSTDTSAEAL

| SMILES | Ratio Ki (Homo sapiens) | EC50 (Cannabinoid receptor 2 [1]) [nM] | Ki (Cannabinoid receptor 1; read-out: Ki) [nM] | Ki (Cannabinoid receptor 2 [2]; read-out: Ki) [nM] | Activity (Cannabinoid receptor 2 [3]) [%] | Ki (Cannabinoid receptor 1; read-out: Log Ki (converted)) [nM] | Ki (Cannabinoid receptor 2 [2]; read-out: Log Ki (converted)) [nM] | Ki (Cannabinoid receptor 2 [2]; hek293, read-out: Ki) [nM] |
| --- | --- | --- | --- | --- | --- | --- | --- | --- |
| CC1(C)C(C(=O)c2cn(CC3CCOCC3)c3ccc(CO)cc23)C1(C)C | > 88 | 73 | > 10000 | 113 | 53 | – | – | – |
| COc1ccc2c(c1)c(C(=O)C1C(C)(C)C1(C)C)cn2CC1CCOCC1 | 61 | 61 | 282 | 4.6 | 35 | – | – | – |
| COc1ccc2c(c1)c(C(=O)C1C(C)(C)C1(C)C)cn2CCN1CCOCC1 | > 15 | > 10000 | > 3500 | 237 | – | > 3470 | – | – |
| CC1(C)C(C(=O)c2cn(CC3CCOCC3)c3cc(C#N)ccc23)C1(C)C | – | 45 | – | 5 | 67 | – | – | – |
| CC1(C)C(C(=O)c2cn(CCN3CCOCC3)c3cccc([N+](=O)[O-])c23)C1(C)C | > 34 | > 10000 | > 10000 | 297 | – | – | – | – |
| CC1(C)C(C(=O)c2cn(CC3CCOCC3)c3cc(Cl)ccc23)C1(C)C | – | 10 | – | 2.5 | 60 | – | – | – |
| COC(=O)c1ccc2c(c1)c(C(=O)C1C(C)(C)C1(C)C)cn2CC1CCOCC1 | > 42 | > 10000 | > 10000 | 238 | – | – | – | – |
| CC1(C)C(C(=O)c2cn(CC3CCOCC3)c3ccc(OCc4ccccc4)cc23)C1(C)C | 183 | > 10000 | 238 | 1.3 | – | – | – | – |
| CC1(C)C(C(=O)c2cn(CC3CCOCC3)c3cc(C(F)(F)F)ccc23)C1(C)C | 20 | > 10000 | 70 | 3.5 | – | – | – | – |
| CC1(C)C(C(=O)c2cn(CCN3CCOCC3)c3cccc(NS(C)(=O)=O)c23)C1(C)C | – | > 10000 | – | > 1000 | – | – | – | – |
| CC1(C)C(C(=O)c2cn(CC3CCOCC3)c3ccccc23)C1(C)C | – | 7 | – | 0.21 | 133 | – | – | – |
| CN1CCCCC1Cn1cc(C(=O)c2cc([N+](=O)[O-])ccc2I)c2ccccc21 (stereo unspecified) | 110 | > 10000 | 1270 | 11.5 | – | – | – | – |
| CC1(C)C(C(=O)c2cn(CC3CCOCC3)c3ccc(Br)cc23)C1(C)C | 292 | 280 | 1930 | 6.6 | 54 | – | – | – |
| CCCn1c(C)c(C(=O)c2cccc3ccccc23)c2ccccc21 | – | – | – | – | 75 | – | – | – |
| Cc1ccc2c(C(=O)C3C(C)(C)C3(C)C)cn(CC3CCOCC3)c2c1 | – | > 10000 | – | 0.15 | – | – | – | – |
| COC(=O)c1ccc2c(C(=O)C3C(C)(C)C3(C)C)cn(CC3CCOCC3)c2c1 | – | > 10000 | – | 1.4 | – | – | – | – |
| CC1(C)C(C(=O)c2cn(CC3CCOCC3)c3cc(OCc4ccccc4)ccc23)C1(C)C | – | 135 | – | 0.88 | 45 | – | – | – |
| CC1(C)C(C(=O)c2cn(CC3CCOCC3)c3cc(O)ccc23)C1(C)C | > 353 | 15 | > 3000 | 8.5 | 107 | > 3020 | – | – |
| CC1(C)C(C(=O)c2cn(CCN3CCOCC3)c3cc(O)ccc23)C1(C)C | > 92 | 186 | > 10000 | 109 | 62 | – | – | – |
| COc1ccc2c(C(=O)C3C(C)(C)C3(C)C)cn(CCN3CCOCC3)c2c1 | – | > 10000 | – | – | – | – | 1.58 | – |
| COc1ccc2c(C(=O)C3C(C)(C)C3(C)C)cn(CC3CCOCC3)c2c1 | 78 | > 10000 | 40 | 0.51 | – | – | – | – |
| COc1cccc2c(C(=O)C3C(C)(C)C3(C)C)cn(CC3CCOCC3)c12 | – | > 10000 | – | 0.12 | – | – | – | – |
| CC1(C)C(C(=O)c2cn(CCN3CCOCC3)c3cc(OCc4ccccc4)ccc23)C1(C)C | – | > 10000 | – | 2.9 | – | – | – | – |

| SMILES | Ratio Ki (Homo sapiens) | EC50 (Cannabinoid receptor 2 [1]) [nM] | Ki (Cannabinoid receptor 1; read-out: Ki) [nM] | Ki (Cannabinoid receptor 2 [2]; read-out: Ki) [nM] | Activity (Cannabinoid receptor 2 [3]) [%] | Ki (Cannabinoid receptor 1; read-out: Log Ki (converted)) [nM] | Ki (Cannabinoid receptor 2 [2]; read-out: Log Ki (converted)) [nM] | Ki (Cannabinoid receptor 2 [2]; hek293, read-out: Ki) [nM] |
| --- | --- | --- | --- | --- | --- | --- | --- | --- |
| CC1(C)C(C(=O)c2cn(CC3CCOCC3)c3ccc(CN)cc23)C1(C)C | – | > 10000 | > 10000 | > 1000 | – | – | – | – |
| CC1(C)C(C(=O)c2cn(CC3CCOCC3)c3c(O)cccc23)C1(C)C | – | > 10000 | – | 3.2 | – | – | – | – |
| CC1(C)C(C(=O)c2cn(CC3CCOCC3)c3cccc(OCc4ccccc4)c23)C1(C)C | > 1080 | 383 | > 10000 | 9.3 | 45 | – | – | – |
| CC1(C)C(C(=O)c2cn(CC3CCOCC3)c3cc(Br)ccc23)C1(C)C | – | > 10000 | – | 0.65 | – | – | – | – |
| CC1(C)C(C(=O)c2cn(CC3CCOCC3)c3cc4c(cc23)OCO4)C1(C)C | – | 18 | – | 1 | 62 | – | – | – |
| CC1(C)C(C(=O)c2cn(CC3CCOCC3)c3ccc(C#N)cc23)C1(C)C | – | 226 | – | 30 | 65 | – | – | – |
| CC(=O)Nc1cccc2c1c(C(=O)C1C(C)(C)C1(C)C)cn2CCN1CCOCC1 | – | > 10000 | > 2200 | > 1000 | – | > 2190 | – | – |
| CC1(C)C(C(=O)c2cn(CC3CCOCC3)c3c(OCc4ccccc4)cccc23)C1(C)C | 353 | > 10000 | 1100 | 3.1 | – | – | – | – |
| CC1(C)C(C(=O)c2cn(CCN3CCOCC3)c3ccc(O)cc23)C1(C)C | > 109 | > 10000 | > 10000 | 92 | – | – | – | – |
| CC1(C)C(C(=O)c2cn(CC3CCOCC3)c3ccc(F)cc23)C1(C)C | 756 | 22 | 1210 | 1.6 | 88 | – | – | – |
| COc1cc2c(cc1OCc1ccccc1)c(C(=O)C1C(C)(C)C1(C)C)cn2CC1CCOCC1 | – | > 10000 | – | 1.8 | – | – | – | – |
| CC1(C)C(C(=O)c2cn(CC3CCOCC3)c3ccc(OCCCCBr)cc23)C1(C)C | > 139 | > 10000 | > 10000 | 72 | – | – | – | – |
| CC1(C)C(C(=O)c2cn(CC3CCOCC3)c3cc(O)c(O)cc23)C1(C)C | – | 21 | – | 21 | 106 | – | – | – |
| CC1(C)C(C(=O)c2cn(CC3CCOCC3)c3cc(CN)ccc23)C1(C)C | > 16 | > 10000 | > 1000 | 62 | – | – | – | – |
| CC1(C)C(C(=O)c2cn(CC3CCOCC3)c3cc(S(C)(=O)=O)ccc23)C1(C)C | 423 | > 10000 | 1270 | 3 | – | – | – | – |
| CC1(C)C(C(=O)c2cn(CC3CCOCC3)c3ccc(-c4ccccc4)cc23)C1(C)C | – | > 10000 | – | 58 | – | – | – | – |
| CC1(C)C(C(=O)c2cn(CCN3CCOCC3)c3cccc(N)c23)C1(C)C | > 109 | 50 | > 3500 | 32 | 41 | > 3470 | – | – |
| CC1(C)C(C(=O)c2cn(CC3CCOCC3)c3ccc(OCCCCO)cc23)C1(C)C | > 38 | > 10000 | > 10000 | 260 | – | – | – | – |
| COc1cc2c(cc1O)c(C(=O)C1C(C)(C)C1(C)C)cn2CC1CCOCC1 | – | > 10000 | – | 0.7 | – | – | – | – |
| CC1(C)C(C(=O)c2cn(CCN3CCOCC3)c3ccc(OCc4ccccc4)cc23)C1(C)C | – | > 10000 | > 10000 | – | – | – | > 1000 | > 1000 |
| CC1(C)C(C(=O)c2cn(CC3CCOCC3)c3ccc(O)cc23)C1(C)C | – | 7 | – | 1.9 | 78 | – | – | – |
| COCc1ccc2c(c1)c(C(=O)C1C(C)(C)C1(C)C)cn2CC1CCOCC1 | – | 41 | – | 26 | 50 | – | – | – |
